pIC50: −log10 of the molar value. Calls of active or inactive are those of the source. The rule behind the calls is not given here.

The pIC50 is the negative decadic logarithm of the IC50, by convention in mol/L. Lower therefore signals a high IC50. Usually inhibition stands for the relative decrease from the control value, in per cent. The low end stands for a weak effect, the high end for a strong effect.

In test [1] the test system is MDA-MB-231. Description: Antiproliferative activity against human MDA-MB-231 cells under hypoxic condition. It counts as functional, cell-based. In short, it runs like this:
(§1)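 Human prostate (DU145, PC-3) and breast (MCF-7, MDA-MB-231, T47D) carcinoma cells were grown in DMEM/F12 with 10% FCS and Pen/Strep. They were seeded at 30,000 cells/well and left overnight. Compound was added with DMSO up to 0.6% final, and plates went 48 h at 37 °C, hypoxic (1% O2:5% CO2:94% N2) or normoxic (5% CO2:95% air). Read-out was neutral red, A540 corrected at 630 nm, in quadruplicate.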

For test [2], the system named is DU-145. Kind of test: Antiproliferative activity against human DU145 cells under normoxic condition. Format: functional, cell-based. The gist of the method:
as §1

For test [3], the system named is DU-145. Kind of test: Antiproliferative activity against human DU145 cells under hypoxic condition. It counts as functional, cell-based. In short, it runs like this: as §1
Test [4] concerns T47D. Kind of test: Antiproliferative activity against T47D cells at 12. 7 uM. It counts as functional, Homo sapiens.
Test [5] concerns PC-3. Kind of test: Antiproliferative activity against human PC3 cells under hypoxic condition. It counts as functional, cell-based. In short, it runs like this:
as §1

In test [6] the test system is MCF7. Description: Antiproliferative activity against human MCF7 cells under normoxic condition. Format: functional, cell-based. In short, it runs like this:
as §1

For test [7], the species on record is Homo sapiens. Description: Inhibition of hypoxia-induced HIF1 activation at 12. 7 uM. In short, it runs like this:
(§2)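 HIF-1 activity was read in transfected cells by a luciferase reporter after a 16 h compound exposure under hypoxia (1% O2:5% CO2:94% N2). Normoxic (5% CO2:95% air) and hypoxia-mimetic (10 µM 1,10-phenanthroline) conditions were run alongside.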

The subject of test [8] is PC-3. Description: Antiproliferative activity against human PC3 cells under normoxic condition. It counts as functional, cell-based. The gist of the method:
as §1

Test [9] has as its system T47D. Description: Antiproliferative activity against human T47D cells under normoxic condition. It counts as functional, cell-based. In short, it runs like this:
as §1

For test [10], the system named is MCF7. Kind of test: Antiproliferative activity against human MCF7 cells under hypoxic condition. It counts as functional, cell-based. The gist of the method: as §1
The subject of test [11] is T47D. Kind of test: Antiproliferative activity against human T47D cells under hypoxic condition. It counts as functional, cell-based. The gist of the method: as §1
Test [12] relates to MDA-MB-231. Kind of test: Antiproliferative activity against human MDA-MB-231 cells under normoxic condition. It counts as functional, cell-based. The gist of the method:
as §1

Test [13] relates to MDA-MB-231. Kind of test: Antiproliferative activity against human MDA-MB-231 cells at 0.3 uM. Format: functional, cell-based. The gist of the method: as §1
The species named for test [14] is Homo sapiens. Description: Inhibition of hypoxia induced HIF-1 activation at 1.27 uM. The gist of the method:
as §2

For test [15], the system named is T47D. Kind of test: Antiproliferative activity against T47D cells after 16 hrs at 12. 7 uM. It counts as functional, Homo sapiens.
For test [16], the system named is T47D. Kind of test: Antiproliferative activity against T47D cells at 1.27 uM. The settings on record: Homo sapiens. Format: functional, cell-based.

Take `C=C1CCCC(C)(C)C1CCC(C)CCC[C@@]1(C)CC[C@H]([C@H](C)C(=O)OC)OO1` (relative stereo) [DIACARNOXIDE A]: the pIC50 was 4.75 with MDA-MB-231 [1]; less than 4.52 in the test with DU-145 [2]; less than 4.52 in the test with DU-145 [3]; less than 4.52 in the test with PC-3 [5]; less than 4.52 in the test on MCF7 [6]; less than 4.52 in the test with PC-3 [8]. The pIC50 is 4.83 with T47D [9], less than 4.52 with MCF7 [10], 4.57 with T47D [11] and 4.75 in the test with MDA-MB-231 [12]. In the test with T47D [4], the Activity result is given as “<=30%”. For the same molecule, the inhibition in the test listed under Homo sapiens [7] is less than 30%.
For the molecule `C=C1CCCC(C)(C)C1CCC(C)CCC[C@@]1(C)CC[C@H]([C@H](C)C(=O)O)OO1` (relative stereo) [DIACARNOXIDE B], the pIC50 in the test on MDA-MB-231 [1] is 5.25; in the test with DU-145 [2], 5.18; with DU-145 [3] it was 5.28; with PC-3 [5], 4.89; with MCF7 [6], 4.86; with PC-3 [8], 4.78. For the same molecule, the negative-log IC50 (pIC50) in the test with T47D [9] is 5.25; in the test on MCF7 [10] it was 5.18; in the test with T47D [11], 5.22; with MDA-MB-231 [12], 4.88. In addition, the outcome in the test on MDA-MB-231 [13] was Active. In addition, the result in the test filed under Homo sapiens [14] and in the test with T47D [16] was inactive. This molecule also had an Activity in the test on T47D [15] of 97%. The inhibition in the test filed under Homo sapiens [7] turned out to be 95%.
In the case of `COC(=O)[C@@H](C)[C@H]1CC[C@](C)(CCCC(C)CCC2=C(C)CCCC2(C)C)OO1` (relative stereo) [DIACARNOXIDE C], the Activity entry with T47D [4] is recorded as “<=30%”. Moreover, the inhibition in the test listed under Homo sapiens [7] was less than 30%.
Turning to `COC(=O)[C@@H](C)[C@H]1CC[C@](C)(CCC/C(C)=C/CC2C(C)=CCCC2(C)C)OO1` (relative stereo) [DIACARNOXIDE D], the Activity entry in the test on T47D [4] was “<=30%”. In the test listed under Homo sapiens [7], the inhibition was less than 30%.
